Source: ChEMBL document CHEMBL4014308, “Amphiphilic Tobramycin-Lysine Conjugates Sensitize Multidrug Resistant Gram-Negative Bacteria to Rifampicin and Minocycline” (J Med Chem, 2017)
Values after ≈ are worked out from the molar mass of the structure shown. Active and inactive are the calls of the source. The calls are words filed in the database; no cut-off is given here.

Assays:
Assay type in all cases: functional
[1] = system: Pseudomonas aeruginosa; assay: Antibacterial activity against Pseudomonas aeruginosa PAO1 after 18 hrs by microtiter dilution assay; conditions: PAO1, 18 h
In short: (§1)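 Broth microdilution following CLSI guidelines. An overnight culture was adjusted to 0.5 McFarland in saline, then diluted 1:50 in Mueller-Hinton broth. This inoculum was added in equal volume to 2-fold serial dilutions of agent in MHB and incubated 18 h at 37 °C. MIC was the lowest concentration with no visible growth.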

[2] = system: Pseudomonas aeruginosa; assay: Antibacterial activity against multidrug/extremely drug-resistant/colistin-resistant Pseudomonas aeruginosa isolate 101243 after 18 hrs by microtiter dilution assay; conditions: isolate 101243, 18 h; in short: as §1
[3] = system: Pseudomonas aeruginosa; assay: Antibacterial activity against multidrug/extremely drug-resistant/colistin-susceptible Pseudomonas aeruginosa isolate P262-101856 after 18 hrs by microtiter dilution assay; conditions: isolate P262-101856, 18 h; in short: as §1
[4] = system: Pseudomonas aeruginosa; assay: Antibacterial activity against multidrug/extremely drug-resistant/colistin-susceptible Pseudomonas aeruginosa isolate 101885 after 18 hrs by microtiter dilution assay; conditions: isolate 101885, 18 h; in short: as §1
[5] = system: Pseudomonas aeruginosa; assay: Antibacterial activity against multidrug/extremely drug-resistant/colistin-susceptible Pseudomonas aeruginosa isolate 100036 after 18 hrs by microtiter dilution assay; conditions: isolate 100036, 18 h; in short: as §1
[6] = system: Pseudomonas aeruginosa; assay: Antibacterial activity against multidrug/extremely drug-resistant/colistin-resistant Pseudomonas aeruginosa isolate 91433 after 18 hrs by microtiter dilution assay; conditions: isolate 91433, 18 h; in short: as §1
[7] = system: Pseudomonas aeruginosa; assay: Antibacterial activity against multidrug/extremely drug-resistant/colistin-susceptible Pseudomonas aeruginosa isolate P259-96918 after 18 hrs by microtiter dilution assay; conditions: isolate P259-96918, 18 h; in short: as §1
[8] = system: Pseudomonas aeruginosa; assay: Antibacterial activity against multidrug/extremely drug-resistant/colistin-susceptible Pseudomonas aeruginosa isolate P264-104354 after 18 hrs by microtiter dilution assay; conditions: isolate P264-104354, 18 h; in short: as §1
[9] = system: Streptococcus pneumoniae; assay: Antibacterial activity against Streptococcus pneumoniae ATCC 49619 after 18 hrs by microtiter dilution assay; conditions: ATCC 49619, 18 h
In short: (§2)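 Broth microdilution per CLSI. Overnight culture adjusted to 0.5 McFarland in saline, diluted 1:50 in Mueller-Hinton broth, and added to an equal volume of 2-fold serial compound dilutions in MHB. Incubated 18 h at 37 °C. MIC taken as the lowest concentration with no visible growth.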

[10] = system: Klebsiella pneumoniae; assay: Antibacterial activity against Klebsiella pneumoniae ATCC 13883 after 18 hrs by microtiter dilution assay; conditions: ATCC 13883, 18 h; in short: as §2
[11] = system: Staphylococcus aureus; assay: Antibacterial activity against Staphylococcus aureus ATCC 29213 after 18 hrs by microtiter dilution assay; conditions: ATCC 29213, 18 h; in short: as §1
[12] = system: Pseudomonas aeruginosa; assay: Antibacterial activity against gentamicin/tobramycin-resistant Pseudomonas aeruginosa isolate CANWARD-2011 96846 after 18 hrs by microtiter dilution assay; conditions: isolate CANWARD-2011 96846, 18 h; in short: as §1
[13] = system: Escherichia coli; assay: Antibacterial activity against Escherichia coli ATCC 25922 after 18 hrs by microtiter dilution assay; conditions: ATCC 25922, 18 h; in short: as §1
[14] = system: Acinetobacter baumannii; assay: Antibacterial activity against Acinetobacter baumannii isolate CAN-ICU 63169 after 18 hrs by microtiter dilution assay; conditions: isolate CAN-ICU 63169, 18 h; in short: as §2
[15] = system: Pseudomonas aeruginosa; assay: Antibacterial activity against Pseudomonas aeruginosa ATCC 27853 after 18 hrs by microtiter dilution assay; conditions: ATCC 27853, 18 h; in short: as §2
[16] = system: Pseudomonas aeruginosa; assay: Synergistic antibacterial activity against Pseudomonas aeruginosa PAO1 after 18 hrs in presence of rifampicin by checkerboard assay
In short: (§3)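 Checkerboard in MHB: antibiotic diluted along one axis and adjuvant along the other (10 × 7 matrix). Inoculum was a 1:50 dilution in MHB of a 0.5 McFarland saline suspension; incubated 18 h at 37 °C. Each FIC = concentration in the no-growth well divided by the MIC alone; FIC index = sum of both FICs. ≤0.5 synergy, 0.5–4 no interaction, ≥4 antagonism.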

[17] = system: Escherichia coli; assay: Antibacterial activity against amikacin-resistant Escherichia coli isolate CAN-ICU 63074 after 18 hrs by microtiter dilution assay; conditions: isolate CAN-ICU 63074, 18 h; in short: as §1
[18] = system: Escherichia coli; assay: Antibacterial activity against gentamicin-resistant Escherichia coli isolate CAN-ICU 61714 after 18 hrs by microtiter dilution assay; conditions: isolate CAN-ICU 61714, 18 h; in short: as §1
[19] = system: Enterococcus faecalis; assay: Antibacterial activity against Enterococcus faecalis ATCC 29212 after 18 hrs by microtiter dilution assay; conditions: ATCC 29212, 18 h; in short: as §2
[20] = system: Staphylococcus epidermidis; assay: Antibacterial activity against methicillin-susceptible Staphylococcus epidermidis isolate CANWARD-2008 81388 after 18 hrs by microtiter dilution assay; conditions: isolate CANWARD-2008 81388, 18 h; in short: as §1
[21] = system: Staphylococcus aureus; assay: Antibacterial activity against methicillin resistant Staphylococcus aureus ATCC 33592 after 18 hrs by microtiter dilution assay; conditions: ATCC 33592, 18 h; in short: as §1
[22] = system: Escherichia coli; assay: Antibacterial activity against gentamicin/tobramycin/ciprofloxacin-resistant Escherichia coli isolate CANWARD-2011 97615 harboring AAC3-2A after 18 hrs by microtiter dilution assay; conditions: isolate CANWARD-2011 97615, 18 h; in short: as §1
[23] = system: Staphylococcus epidermidis; assay: Antibacterial activity against methicillin-resistant Staphylococcus epidermidis isolate CAN-ICU 61589 after 18 hrs by microtiter dilution assay; conditions: isolate CAN-ICU 61589, 18 h; in short: as §1
[24] = system: Pseudomonas aeruginosa; assay: Synergistic antibacterial activity against Pseudomonas aeruginosa PAO1 after 18 hrs in presence of minocycline by checkerboard assay; in short: as §3
[25] = system: Stenotrophomonas maltophilia; assay: Antibacterial activity against Stenotrophomonas maltophilia isolate CAN-ICU 62584 after 18 hrs by microtiter dilution assay; conditions: isolate CAN-ICU 62584, 18 h; in short: as §2
[26] = system: Pseudomonas aeruginosa; assay: Antibacterial activity against gentamicin-resistant Pseudomonas aeruginosa isolate CAN-ICU 62308 after 18 hrs by microtiter dilution assay; conditions: isolate CAN-ICU 62308, 18 h; in short: as §1
[27] = system: Enterococcus faecium; assay: Antibacterial activity against Enterococcus faecium ATCC 27270 after 18 hrs by microtiter dilution assay; conditions: ATCC 27270, 18 h; in short: as §2

SMILES	MIC [1]	MIC [2]	MIC [3]	MIC [4]	MIC [5]	MIC [6]	MIC [7]	MIC [8]	other results
CO[C@@H]1[C@@H](OC(N)=O)[C@@H](O)[C@H](Oc2ccc3c(O)c(NC(=O)c4ccc(O)c(CC=C(C)C)c4)c(=O)oc3c2C)OC1(C)C [NOVOBIOCIN]	1020 µg/mL (≈ 1670 µM)								
CC[C@H]1OC(=O)[C@H](C)[C@@H](O[C@H]2C[C@@](C)(OC)[C@@H](O)[C@H](C)O2)[C@H](C)[C@@H](O[C@@H]2O[C@H](C)C[C@H](N(C)C)[C@H]2O)[C@](C)(O)C[C@@H](C)C(=O)[C@H](C)[C@@H](O)[C@]1(C)O [ERYTHROMYCIN]	256 µg/mL (≈ 349 µM)	1020 µg/mL (≈ 1400 µM)	1020 µg/mL (≈ 1400 µM)	256 µg/mL (≈ 349 µM)	256 µg/mL (≈ 349 µM)	512 µg/mL (≈ 698 µM)	256 µg/mL (≈ 349 µM)	256 µg/mL (≈ 349 µM)	
COc1c(N2C[C@@H]3CCCN[C@@H]3C2)c(F)cc2c(=O)c(C(=O)O)cn(C3CC3)c12 [MOXIFLOXACIN]	1 µg/mL (≈ 2.49 µM)	4 µg/mL (≈ 9.96 µM)	128 µg/mL (≈ 319 µM)	64 µg/mL (≈ 159 µM)	128 µg/mL (≈ 319 µM)	8 µg/mL (≈ 19.9 µM)	512 µg/mL (≈ 1280 µM)	128 µg/mL (≈ 319 µM)	
C[C@@H](O)[C@H]1C(=O)N2C(C(=O)O)=C(S[C@@H]3CN[C@H](C(=O)N(C)C)C3)[C@H](C)[C@H]12 [MEROPENEM]	0.5 µg/mL (≈ 1.3 µM)								
Cl.Cl.Cl.Cl.Cl.Cl.Cl.NCCCC[C@H](N)C(=O)N(CCCCO[C@@H]1[C@@H](O[C@H]2O[C@H](CO)[C@@H](O)[C@H](N)[C@H]2O)[C@H](N)C[C@H](N)[C@H]1O[C@H]1O[C@H](CN)[C@@H](O)C[C@H]1N)Cc1c2ccccc2c(Cl)c2ccccc12	> 512 µg/mL	256 µg/mL	> 512 µg/mL	256 µg/mL	> 512 µg/mL	32 µg/mL	> 512 µg/mL	> 512 µg/mL	MIC [9]: > 128 µg/mL; MIC [10]: 128 µg/mL; MIC [11]: 64 µg/mL; MIC [12]: > 128 µg/mL; MIC [13]: 32 µg/mL; MIC [14]: > 128 µg/mL; MIC [15]: > 128 µg/mL; Activity [16]: inactive; MIC [17]: 64 µg/mL; MIC [18]: 64 µg/mL; MIC [19]: > 128 µg/mL; MIC [20]: 16 µg/mL; MIC [21]: 64 µg/mL; MIC [22]: 64 µg/mL; MIC [23]: 32 µg/mL; Activity [24]: inactive; MIC [25]: > 128 µg/mL; MIC [26]: 64 µg/mL; MIC [27]: > 128 µg/mL
O=C(N[C@H](CO)[C@H](O)c1ccc([N+](=O)[O-])cc1)C(Cl)Cl [CHLORAMPHENICOL]	64 µg/mL (≈ 198 µM)	4 µg/mL (≈ 12.4 µM)	1020 µg/mL (≈ 3170 µM)	512 µg/mL (≈ 1580 µM)	> 512 µg/mL	16 µg/mL (≈ 49.5 µM)	512 µg/mL (≈ 1580 µM)	1020 µg/mL (≈ 3170 µM)	
Cc1nnc(SCC2=C(C(=O)O)N3C(=O)[C@@H](NC(=O)Cn4cnnn4)[C@H]3SC2)s1 [CEFAZOLIN]									MIC [17]: 32 µg/mL (≈ 70.4 µM); MIC [18]: 32 µg/mL (≈ 70.4 µM); MIC [23]: > 32 µg/mL
